Measurements as given in ChEMBL document CHEMBL3808357, “Discovery of N-(3-((1-Isonicotinoylpiperidin-4-yl)oxy)-4-methylphenyl)-3-(trifluoromethyl)benzamide (CHMFL-KIT-110) as a Selective, Potent, and Orally Available Type II c-KIT Kinase Inhibitor for Gastrointestinal Stromal Tumors (GISTs)” (J Med Chem, 2016).
The source made the active and inactive calls. No cut-off for these calls is given here.

Experiments:
[1] = molecular target: Mast/stem cell growth factor receptor Kit (Homo sapiens) (UniProt P10721); assay: Inhibition of cKIT autophosphorylation at Y823 in human GIST882 cells up to 10 uM after 2 hrs by Western blot analysis; assay type: cell-based
Chain of Mast/stem cell growth factor receptor Kit (Homo sapiens) (P10721 whole entry): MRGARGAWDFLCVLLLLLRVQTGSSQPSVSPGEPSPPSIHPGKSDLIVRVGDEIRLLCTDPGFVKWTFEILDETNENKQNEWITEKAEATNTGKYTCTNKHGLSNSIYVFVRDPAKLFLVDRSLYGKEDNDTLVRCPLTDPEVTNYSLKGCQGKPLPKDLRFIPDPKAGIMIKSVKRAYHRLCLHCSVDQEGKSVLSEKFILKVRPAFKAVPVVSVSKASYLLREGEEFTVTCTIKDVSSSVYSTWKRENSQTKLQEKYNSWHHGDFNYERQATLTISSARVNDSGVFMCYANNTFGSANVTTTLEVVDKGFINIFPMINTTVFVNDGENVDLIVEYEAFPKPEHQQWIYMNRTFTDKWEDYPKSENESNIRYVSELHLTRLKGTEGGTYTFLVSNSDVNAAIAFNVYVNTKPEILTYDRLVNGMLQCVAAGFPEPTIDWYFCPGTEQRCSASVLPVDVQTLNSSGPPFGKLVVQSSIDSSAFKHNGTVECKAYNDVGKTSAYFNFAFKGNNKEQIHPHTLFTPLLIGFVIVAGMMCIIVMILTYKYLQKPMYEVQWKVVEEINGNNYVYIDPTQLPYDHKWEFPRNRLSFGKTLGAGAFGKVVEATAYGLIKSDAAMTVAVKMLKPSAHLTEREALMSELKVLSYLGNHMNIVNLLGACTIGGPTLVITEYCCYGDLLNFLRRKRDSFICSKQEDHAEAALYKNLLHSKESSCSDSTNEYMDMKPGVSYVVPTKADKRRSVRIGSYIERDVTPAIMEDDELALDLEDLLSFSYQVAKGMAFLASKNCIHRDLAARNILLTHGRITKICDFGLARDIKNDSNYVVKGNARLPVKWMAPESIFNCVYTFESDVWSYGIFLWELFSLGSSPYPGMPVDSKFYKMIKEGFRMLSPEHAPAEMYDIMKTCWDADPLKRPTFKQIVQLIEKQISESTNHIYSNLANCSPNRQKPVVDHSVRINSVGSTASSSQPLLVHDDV

[2] = molecular target: Mast/stem cell growth factor receptor Kit (Homo sapiens) (UniProt P10721); assay: Inhibition of cKIT in human GIST882 cells assessed as suppression of AKT phosphorylation at S473 up to 10 uM after 2 hrs by Western blot analysis; assay type: cell-based
[3] = molecular target: Mast/stem cell growth factor receptor Kit (Homo sapiens) (UniProt P10721); assay: Inhibition of cKIT in human GIST882 cells assessed as suppression of S6K phosphorylation at T389 up to 10 uM after 2 hrs by Western blot analysis; assay type: cell-based
[4] = molecular target: Mast/stem cell growth factor receptor Kit (Homo sapiens) (UniProt P10721); assay: Inhibition of cKIT in human GIST882 cells assessed as suppression of STAT5 phosphorylation at Y694 up to 10 uM after 2 hrs by Western blot analysis; assay type: cell-based
[5] = molecular target: Mast/stem cell growth factor receptor Kit (Homo sapiens) (UniProt P10721); assay: Inhibition of cKIT in human GIST48B cells assessed as suppression of AKT phosphorylation at S473 up to 10 uM after 2 hrs by Western blot analysis; assay type: cell-based
[6] = molecular target: Mast/stem cell growth factor receptor Kit (Homo sapiens) (UniProt P10721); assay: Inhibition of cKIT in human GIST48B cells assessed as suppression of S6K phosphorylation at T389 up to 10 uM after 2 hrs by Western blot analysis; assay type: cell-based
[7] = system: GISTT1; assay: Induction of apoptosis in human GISTT1 cells assessed as PARP cleavage up to 3 uM after 48 hrs by Western blot analysis; assay type: functional, cell-based
[8] = system: GIST882; assay: Induction of apoptosis in human GIST882 cells assessed as caspase 3 cleavage up to 3 uM after 72 hrs by Western blot analysis; assay type: functional, cell-based
[9] = Cell cycle arrest in human GIST48B cells at 0.3 to 3 uM after 24 hrs by propidium iodide/RNase staining based flow cytometric analysis; assay type: functional
In short: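 Cells were then fixed in 70% cold ethanol at −20 °C overnight, stained with PI/RNase buffer and analysed by flow cytometry.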

[10] = AUC(0 to infinity) in Sprague-Dawley rat plasma at 1 mg/kg, iv; assay type: ADME, organism-based; parameters: dose 1 mg/kg, time infinity, route intravenous
In short: (§1)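 Male Sprague-Dawley rats, 8 weeks old, fasted overnight, dosed iv or orally. Formulation was 5% DMSO/40% PEG400/55% saline at 1 mg/mL. Blood (~0.2 mL) was drawn from the jugular vein into heparin. Sampling: iv at 1 min to 8 h; oral at 5 min to 24 h. Plasma was separated by centrifugation at 2−8 °C and stored at −80 °C.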

[11] = Half life in Sprague-Dawley rat plasma at 10 mg/kg, po; assay type: ADME, organism-based; in short: as §1
[12] = system: Rattus norvegicus; assay: Apparent volume of distribution in Sprague-Dawley rat plasma at 10 mg/kg, po; assay type: ADME, organism-based; conditions: in vivo; in short: as §1
[13] = Apparent clearance in Sprague-Dawley rat plasma at 1 mg/kg, iv; assay type: ADME, organism-based; conditions: read-out: CL(app) (converted); in short: as §1
[14] = Apparent clearance in Sprague-Dawley rat plasma at 10 mg/kg, po; assay type: ADME, organism-based; conditions: read-out: CL(app) (converted); in short: as §1
[15] = Oral bioavailability in Sprague-Dawley rat plasma at 10 mg/kg; assay type: ADME, organism-based
In short: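 Male Sprague–Dawley rats, 8 weeks old, six in total, fasted overnight; compound dissolved in 5% DMSO/40% PEG400/55% saline (1 mg/mL dosing solution), given iv or orally. About 0.2 mL jugular blood taken with heparin at 1 min–8 h (iv) or 5 min–24 h (oral); plasma separated at 2–8 °C and stored at −80 °C before analysis.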

[16] = Antitumor activity against human GISTT1 cells xenografted in nu/nu mouse assessed as tumor growth inhibition at 100 mg/kg/day administered through oral gavage after 21 days; assay type: functional; conditions: 504 h, read-out: TGI
In short: (§2)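 Female nu/nu mice, 6 weeks old, received 5 × 10⁶ GIST-T1 cells in PBS/Matrigel (1:1) subcutaneously in the right flank. At 100−200 mm³, six mice per group were dosed daily by oral gavage at 25, 50 or 100 mg/kg/d in 0.5% methylcellulose/0.4% Tween80, or vehicle. Tumor volume was taken as (W²×L)/2, with body weight and tumor measured daily. Tumors were stained for Ki67 (IHC, 1:50 antibody) and by TUNEL.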

[17] = Antitumor activity against human GISTT1 cells xenografted in nu/nu mouse assessed as tumor growth inhibition at 50 mg/kg/day administered through oral gavage after 21 days; assay type: functional; conditions: 504 h, read-out: TGI; in short: as §2
[18] = molecular target: Macrophage colony-stimulating factor 1 receptor (Homo sapiens, UniProt P07333); assay: Inhibition of human wild type partial length CSF1R expressed in bacterial expression system assessed as residual activity at 1 uM by KinomeScan method
Chain of Macrophage colony-stimulating factor 1 receptor (P07333 whole entry): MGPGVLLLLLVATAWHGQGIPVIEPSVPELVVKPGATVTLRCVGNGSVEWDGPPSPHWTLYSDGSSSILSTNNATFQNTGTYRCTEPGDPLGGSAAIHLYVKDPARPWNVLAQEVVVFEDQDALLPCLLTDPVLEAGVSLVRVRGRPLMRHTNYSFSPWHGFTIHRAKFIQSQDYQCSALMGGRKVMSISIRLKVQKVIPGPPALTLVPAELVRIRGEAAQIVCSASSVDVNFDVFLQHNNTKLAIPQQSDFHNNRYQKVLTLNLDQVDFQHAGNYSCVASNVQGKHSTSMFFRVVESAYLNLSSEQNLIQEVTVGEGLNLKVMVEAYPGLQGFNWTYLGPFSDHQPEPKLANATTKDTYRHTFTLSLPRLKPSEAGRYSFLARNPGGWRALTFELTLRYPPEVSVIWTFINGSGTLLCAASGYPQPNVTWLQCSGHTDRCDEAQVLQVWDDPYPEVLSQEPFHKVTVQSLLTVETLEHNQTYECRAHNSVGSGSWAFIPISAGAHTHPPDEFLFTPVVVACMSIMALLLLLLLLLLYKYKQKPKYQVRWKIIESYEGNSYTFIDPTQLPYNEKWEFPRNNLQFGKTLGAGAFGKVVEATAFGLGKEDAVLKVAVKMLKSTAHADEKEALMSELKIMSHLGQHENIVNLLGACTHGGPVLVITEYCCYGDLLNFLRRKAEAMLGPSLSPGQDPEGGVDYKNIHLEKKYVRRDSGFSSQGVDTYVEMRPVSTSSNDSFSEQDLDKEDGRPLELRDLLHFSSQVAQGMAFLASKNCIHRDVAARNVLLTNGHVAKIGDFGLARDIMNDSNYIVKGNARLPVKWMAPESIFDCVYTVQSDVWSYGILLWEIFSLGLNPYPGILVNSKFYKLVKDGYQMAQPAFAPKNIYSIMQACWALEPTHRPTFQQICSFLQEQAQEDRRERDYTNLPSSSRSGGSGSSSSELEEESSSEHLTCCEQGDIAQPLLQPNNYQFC
In short: (§3)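 KinomeScan competitive binding panel of 468 kinases and mutants, compound tested at 1 μM; read-out is percent activity remaining (binding relative to control).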

[19] = molecular target: Epithelial discoidin domain-containing receptor 1 (Homo sapiens, UniProt Q08345); assay: Inhibition of human wild type partial length DDR1 expressed in bacterial expression system assessed as residual activity at 1 uM by KinomeScan method; in short: as §3
Chain of Epithelial discoidin domain-containing receptor 1 (Q08345 whole entry, the tested form may be a part): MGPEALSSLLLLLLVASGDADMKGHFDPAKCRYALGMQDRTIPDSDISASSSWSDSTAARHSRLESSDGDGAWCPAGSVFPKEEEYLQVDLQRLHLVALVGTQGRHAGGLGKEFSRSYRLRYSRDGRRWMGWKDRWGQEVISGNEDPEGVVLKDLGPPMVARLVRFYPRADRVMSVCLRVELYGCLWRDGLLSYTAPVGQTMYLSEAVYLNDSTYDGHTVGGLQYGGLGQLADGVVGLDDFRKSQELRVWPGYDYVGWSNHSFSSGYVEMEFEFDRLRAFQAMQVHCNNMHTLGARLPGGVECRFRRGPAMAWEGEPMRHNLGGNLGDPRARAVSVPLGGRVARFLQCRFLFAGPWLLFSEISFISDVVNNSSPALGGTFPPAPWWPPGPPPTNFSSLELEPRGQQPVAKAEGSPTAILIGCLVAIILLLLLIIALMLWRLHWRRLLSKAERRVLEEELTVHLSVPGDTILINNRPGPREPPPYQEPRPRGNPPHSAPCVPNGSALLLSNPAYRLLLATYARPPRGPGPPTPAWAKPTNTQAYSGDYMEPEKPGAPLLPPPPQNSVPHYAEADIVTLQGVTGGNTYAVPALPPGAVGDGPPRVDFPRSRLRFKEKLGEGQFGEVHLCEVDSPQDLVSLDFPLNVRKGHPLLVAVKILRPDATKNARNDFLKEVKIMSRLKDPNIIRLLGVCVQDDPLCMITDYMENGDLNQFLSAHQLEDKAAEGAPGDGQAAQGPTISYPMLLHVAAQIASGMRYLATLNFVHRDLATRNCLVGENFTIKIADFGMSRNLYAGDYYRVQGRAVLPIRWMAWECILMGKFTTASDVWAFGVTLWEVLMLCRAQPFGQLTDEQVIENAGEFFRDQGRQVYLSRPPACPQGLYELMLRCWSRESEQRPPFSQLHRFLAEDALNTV

[20] = molecular target: Mast/stem cell growth factor receptor Kit (Homo sapiens) (UniProt P10721); assay: Inhibition of human wild type partial length cKIT expressed in bacterial expression system assessed as residual activity at 1 uM by KinomeScan method; in short: as §3
[21] = molecular target: Platelet-derived growth factor receptor beta (Homo sapiens, UniProt P09619); assay: Inhibition of human wild type partial length PDGFRbeta expressed in bacterial expression system assessed as residual activity at 1 uM by KinomeScan method; in short: as §3
Chain of Platelet-derived growth factor receptor beta (P09619 whole entry): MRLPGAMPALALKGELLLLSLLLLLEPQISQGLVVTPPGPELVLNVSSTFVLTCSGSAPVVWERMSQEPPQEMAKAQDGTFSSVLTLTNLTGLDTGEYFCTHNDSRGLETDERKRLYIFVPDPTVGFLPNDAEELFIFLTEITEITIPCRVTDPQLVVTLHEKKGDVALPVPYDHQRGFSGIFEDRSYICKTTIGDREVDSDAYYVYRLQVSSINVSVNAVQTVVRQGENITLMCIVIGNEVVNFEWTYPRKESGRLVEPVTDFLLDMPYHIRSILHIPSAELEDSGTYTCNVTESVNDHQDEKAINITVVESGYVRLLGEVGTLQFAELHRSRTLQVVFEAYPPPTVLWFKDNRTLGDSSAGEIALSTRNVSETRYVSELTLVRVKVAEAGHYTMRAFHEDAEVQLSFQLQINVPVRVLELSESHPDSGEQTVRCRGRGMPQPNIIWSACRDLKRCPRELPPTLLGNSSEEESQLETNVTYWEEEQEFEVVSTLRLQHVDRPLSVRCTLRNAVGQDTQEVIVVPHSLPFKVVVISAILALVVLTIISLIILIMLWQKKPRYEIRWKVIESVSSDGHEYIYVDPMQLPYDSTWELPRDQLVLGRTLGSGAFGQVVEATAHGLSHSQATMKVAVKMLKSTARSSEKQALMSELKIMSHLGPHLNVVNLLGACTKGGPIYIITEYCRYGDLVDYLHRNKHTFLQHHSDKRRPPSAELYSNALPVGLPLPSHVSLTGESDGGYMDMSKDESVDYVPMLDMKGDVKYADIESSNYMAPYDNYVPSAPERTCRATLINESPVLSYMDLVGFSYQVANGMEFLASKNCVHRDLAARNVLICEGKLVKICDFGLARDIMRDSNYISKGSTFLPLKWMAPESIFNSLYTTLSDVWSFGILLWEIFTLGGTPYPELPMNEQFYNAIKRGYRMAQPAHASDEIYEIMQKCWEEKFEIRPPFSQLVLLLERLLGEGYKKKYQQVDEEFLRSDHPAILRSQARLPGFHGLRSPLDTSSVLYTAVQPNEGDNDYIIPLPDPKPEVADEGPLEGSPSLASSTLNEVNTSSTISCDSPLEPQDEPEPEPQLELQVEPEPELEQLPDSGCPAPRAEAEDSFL

[22] = Antiproliferative activity against mouse BAF3 cells; assay type: cell-based
[23] = system: Mast/stem cell growth factor receptor Kit (Homo sapiens), P10721 [V559D,V654A]; assay: Inhibition of Tel-fused cKIT V559D/V654A double mutant (unknown origin) transfected in mouse BAF3 cells assessed as decrease in cell proliferation after 72 hrs by celltiter-glo/CCK8 assay; assay type: cell-based
Chain of Mast/stem cell growth factor receptor Kit (Homo sapiens), P10721 [V559D,V654A] (P10721 whole entry V559D/V654A, the tested form may be a part): as the sequence (P10721 whole entry) above, with V559D, V654A counted along it
In short: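 Stable BaF3 lines made by retroviral transduction with mutagenized TEL-KIT MSCV vectors, puromycin selection 48 h, then gradual IL-3 withdrawal until IL-3-independent; grown in RPMI 1640 with 10% FBS. Cells at 1 to 3 × 10⁴ cells/mL exposed to a concentration series for 72 h; viability read by CellTiter-Glo luminescence or CCK-8 absorbance (450/655 nm); GI50 from triplicate testing.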

[24] = Antiproliferative activity against human GIST48B cells assessed as reduction in cell viability after 72 hrs by celltiter-glo/CCK8 assay; assay type: functional
In short: (§4)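 Cells were seeded at 1 to 3 × 10⁴ cells/mL with serial compound concentrations and incubated 72 h at 37 °C, 5% CO₂. Viability was read by CellTiter-Glo luminescence or CCK-8 absorbance (450/655 nm). GI50 values are from triplicate testing. GIST-T1 and CHO were grown in DMEM/10% FBS; GIST-882, GIST-48B and MV4-11 in IMDM/10% FBS; other lines in RPMI 1640/10% FBS.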

[25] = Antiproliferative activity against BCR-ABL dependent human KU812 cells assessed as reduction in cell viability after 72 hrs by celltiter-glo/CCK8 assay; assay type: functional; conditions: KU812, 72 h; in short: as §4
[26] = Antiproliferative activity against human Rec1 cells assessed as reduction in cell viability after 72 hrs by celltiter-glo/CCK8 assay; assay type: functional; conditions: Rec1, 72 h; in short: as §4
[27] = Antiproliferative activity against CHL cells assessed as reduction in cell viability after 72 hrs by celltiter-glo/CCK8 assay; assay type: cell-based, Cricetulus griseus; conditions: chinese hamster; in short: as §4

inhibition [1]: Active
inhibition [2]: Active
inhibition [3]: Active
inhibition [4]: Active
inhibition [5]: inactive
inhibition [6]: inactive
AUC(0-inf) [10]: 202 ng·h/mL
half-life [11]: 4.11 h
Vz [12]: 76.407 L/kg
clearance [13]: 83.1 mL/min/kg
CL/F [14]: 215 mL/min/kg
bioavailability [15]: 36.1%
Activity [18]: 0.6%
Activity [19]: 0.15%
Activity [20]: 0.45%
Activity [21]: 0.2%
GI50 [23]: 1.05 µM
SMILES: Cc1ccc(NC(=O)c2cccc(C(F)(F)F)c2)cc1OC1CCN(C(=O)c2ccncc2)CC1
Activity [7]: Active
Activity [8]: Active
Activity [9]: inactive
inhibition in vivo at 100 mg/kg/day [16]: 49%
inhibition in vivo at 50 mg/kg/day [17]: 35%
GI50 [22]: > 10 µM
GI50 [24]: > 10 µM
GI50 [25]: 6.71 µM
GI50 [26]: > 10 µM
GI50 at 72 h [27]: > 10 µM
